Measurements as given in ChEMBL document CHEMBL1671640, “Antifungal activities of human beta-defensins HBD-1 to HBD-3 and their C-terminal analogs Phd1 to Phd3” (Antimicrob Agents Chemother, 2009).
In brackets after ≈: the same amount, converted by molar mass. Activity calls are given as the source filed them. No cut-off for these calls is given here. Where a SMILES comes first, the peptide text is derived from it. Bridges are numbered along the chain shown (N, C = ends).

What was measured:
[1] = tested on: Candida albicans; assay: Fungicidal activity against Candida albicans ATCC 18804 at MFC in presence of 100 mM NaCl; assay type: functional, organism-based
Procedure, shortened: (§1)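 Mid-log cells at 10^6/ml in 10 mM phosphate buffer pH 7.4 containing added NaCl (25 or 100 mM), CaCl2 (0.5 or 5 mM) or MgCl2 (0.5 or 25 mM). Peptides at the stated multiple of MFC, 2 h at 30°C. Aliquots diluted and plated on YEPD agar for 24 h. Colonies counted and percent killing calculated. Three independent experiments in duplicate.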

[2] = tested on: Candida albicans; assay: Fungicidal activity against Candida albicans ATCC 18804 at MFC in presence of 0.5 mM MgCl2; assay type: functional, organism-based; procedure, shortened: as §1
[3] = tested on: Candida albicans; assay: Fungicidal activity against Candida albicans ATCC 18804 at MFC in presence of 5 mM CaCl2; assay type: functional, organism-based; procedure, shortened: as §1
[4] = tested on: Candida albicans; assay: Antifungal activity against Candida albicans ATCC 18804 after 24 hrs; assay type: functional; details: ATCC 18804, 24 h
Procedure, shortened: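 Mid-log C. albicans (subcultured 2 h in YEPD after 20 h aerobic growth at 30°C), washed and resuspended at 10^6 cells/ml in 10 mM phosphate buffer pH 7.4. Exposed to peptides for 2 h at 30°C, then diluted, plated on YEPD agar and incubated 24 h at 30°C. MFC = concentration giving no viable colonies. Averages of three independent experiments in duplicate.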

[5] = tested on: Candida albicans; assay: Fungicidal activity against Candida albicans ATCC 18804 at MFC pretreated with 5 mM sodium azide for 2 hrs at 30 deg C; assay type: functional, organism-based
Procedure, shortened: (§2)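 Mid-log cells at 10^6/ml in phosphate buffer were preincubated 2 h at 30°C with shaking with 5 mM sodium azide or 50 µM CCCP. Peptides were then added at MFC for 2 h at 30°C. Cells plated on YEPD agar for 24 h and colonies counted as percent killing. Three independent experiments in duplicate.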

[6] = tested on: Candida albicans; assay: Fungicidal activity against Candida albicans ATCC 18804 at MFC pretreated with 50 uM carbonyl cyanide m-chlorophenylhydrazone for 2 hrs at 30 deg C; assay type: functional, organism-based; procedure, shortened: as §2
[7] = tested on: Candida albicans; assay: Fungicidal activity against Candida albicans ATCC 18804 at MFC in presence of 25 mM NaCl; assay type: functional, organism-based; procedure, shortened: as §1
[8] = tested on: Candida albicans; assay: Fungicidal activity against Candida albicans ATCC 18804 assessed as […] killing rate at 2 times MFC in presence of 100 mM NaCl; assay type: functional; procedure, shortened: as §1
[9] = Toxicity in human Erythrocyte assessed as hemolysis at 100 uM; assay type: cell-based; details: erythrocytes, read-out: Activity
Procedure, shortened: (§3)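 Human erythrocytes from heparinized blood, washed three times in 5 mM HEPES pH 7.4 with 150 mM NaCl. 10^7 cells/ml incubated with a range of peptide concentrations for 30 min at 37°C with gentle mixing. Supernatant absorbance read at 540 nm. 0.1% Triton X-100 lysis taken as maximum.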

[10] = tested on: Candida albicans; assay: Induction of membrane damage in Candida albicans ATCC 18804 by Sytox green dye influx assay; assay type: functional, organism-based
Procedure, shortened: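 Mid-log cells (10^7 CFU/ml) washed and resuspended in phosphate buffer with 1 µM Sytox green at 30°C. Once basal fluorescence was constant, peptide was added and the fluorescence increase recorded at excitation 488 nm and emission 540 nm.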

[11] = tested on: Candida albicans; assay: Fungicidal activity against Candida albicans ATCC 18804 at MFC in presence of 0.5 mM Mg2+; assay type: functional, organism-based; procedure, shortened: as §1
[12] = tested on: Candida albicans; assay: Fungicidal activity against Candida albicans ATCC 18804 at MFC in presence of 0.5 mM Ca2+; assay type: functional, organism-based; procedure, shortened: as §1
[13] = tested on: Candida albicans; assay: Induction of membrane damage in Candida albicans ATCC 18804 at 50% MFC by propidium iodide staining; assay type: functional, organism-based
Procedure, shortened: (§4)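 C. albicans treated 15 min at 30°C with N-terminally carboxyfluorescein-labelled peptides at 50% MFC plus 4 µg/ml propidium iodide. Untreated cells served as control. Examined by confocal microscopy using 488- and 543-nm laser lines, 63× water objective and 1 airy unit optical sections.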

[14] = Drug localization in membranes of Candida albicans ATCC 18804 at 50% MFC by confocal microscopy; assay type: ADME; procedure, shortened: as §4
[15] = tested on: Candida albicans; assay: Drug uptake in Candida albicans ATCC 18804 assessed as cellular localization at MFC50 by confocal fluorescence microscopy; assay type: ADME, organism-based; details: in vivo; procedure, shortened: as §4
[16] = Toxicity in human Erythrocyte assessed as hemolysis upto 75 uM; assay type: cell-based; procedure, shortened: as §3
[17] = tested on: Candida albicans; assay: Fungicidal activity against Candida albicans ATCC 18804 at MFC in presence of 25 mM MgCl2; assay type: functional, organism-based; procedure, shortened: as §1

| Structure (SMILES) | inhibition [1] | inhibition [2] | inhibition [3] | MFC [4] [µM] | inhibition [5] | fungicidal activity (active/not active) [6] | inhibition [7] | inhibition (percent killing) [8] [%] | hemolysis at 100 µM [9] [%] | Activity [10] | inhibition [11] | inhibition [12] | Activity [13] | Drug uptake [14] | Drug uptake [15] | Activity [16] | inhibition [17] |
| --- | --- | --- | --- | --- | --- | --- | --- | --- | --- | --- | --- | --- | --- | --- | --- | --- | --- |
| CC[C@H](C)[C@@H]1NC(=O)[C@H](CCCCN)NC(=O)[C@H]([C@@H](C)O)NC(=O)[C@H](Cc2ccccc2)NC(=O)[C@H]([C@@H](C)CC)NC(=O)[C@@H]2CCCN2C(=O)[C@@H]2CSSC[C@@H](C(=O)N[C@@H](CCCCN)C(=O)O)NC(=O)[C@@H]3CSSC[C@H](NC(=O)[C@H](CC(N)=O)NC(=O)[C@H](Cc4ccc(O)cc4)NC(=O)[C@H](Cc4cnc[nH]4)NC(=O)[C@@H](N)CC(=O)O)C(=O)N[C@@H](C(C)C)C(=O)N[C@@H](CO)C(=O)N[C@@H](CO)C(=O)NCC(=O)NCC(=O)N[C@@H](CCC(N)=O)C(=O)N[C@@H](CSSC[C@H](NC(=O)[C@H]([C@@H](C)O)NC(=O)CNC(=O)[C@H](CCC(N)=O)NC1=O)C(=O)N[C@@H](Cc1ccc(O)cc1)C(=O)N[C@@H](CCCNC(=N)N)C(=O)NCC(=O)N[C@@H](CCCCN)C(=O)N[C@@H](C)C(=O)N[C@@H](CCCCN)C(=O)N3)C(=O)N[C@@H](CC(C)C)C(=O)N[C@@H](Cc1ccc(O)cc1)C(=O)N[C@@H](CO)C(=O)N[C@@H](C)C(=O)N2 (H-DHYNCVSSGGQCLYSACPIFTKIQGTCYRGKAKCCK-OH; disulfide 5-34, 12-27, 17-35) | inactive | Active | inactive | 7 (≈ 27.5 µg/mL) | inactive | inactive | inactive | 50 | – | – | – | – | – | – | – | – | – |
| CC[C@H](C)[C@@H]1NC(=O)[C@H](CCCCN)NC(=O)[C@H]([C@@H](C)O)NC(=O)[C@H](Cc2ccccc2)NC(=O)[C@H]([C@@H](C)CC)NC(=O)[C@@H]2CCCN2C(=O)[C@@H](NC(=O)[C@H](C)N)CSSC[C@@H](C(=O)N[C@@H](CCCCN)C(=O)O)NC(=O)[C@H](CCCCN)NC(=O)[C@H](C)NC(=O)[C@H](CCCCN)NC(=O)CNC(=O)[C@H](CCCNC(=N)N)NC(=O)[C@H](Cc2ccc(O)cc2)NC(=O)[C@H]([C@@H](C)O)NC(=O)CNC(=O)[C@H](CCC(N)=O)NC1=O (H-ACPIFTKIQGTYRGKAKCK-OH; disulfide 2-18) | inactive | Active | inactive | 18 (≈ 38 µg/mL) | Active | Active | Active | 50 | 15 | Active | Active | Active | Active | Active | Active | Non-toxic | – |
| CC[C@H](C)[C@@H]1NC(=O)[C@H](CCC(N)=O)NC(=O)[C@H](CCC(=O)O)NC(=O)[C@H](CCC(=O)O)NC(=O)[C@H](CCCCN)NC(=O)[C@@H]2CCCN2C(=O)[C@H](CC(C)C)NC(=O)[C@@H](NC(=O)[C@@H](N)CO)CSSC[C@@H](C(=O)N[C@@H](CCCNC(=N)N)C(=O)N[C@@H](CCCNC(=N)N)C(=O)N[C@@H](CCCCN)C(=O)N[C@@H](CCCCN)C(=O)O)NC(=O)[C@H](CCCCN)NC(=O)[C@H](CCCNC(=N)N)NC(=O)CNC(=O)[C@H](CCCNC(=N)N)NC(=O)[C@H]([C@@H](C)O)NC(=O)[C@H](CO)NC(=O)[C@H](CCCCN)NC(=O)CNC1=O (H-SCLPKEEQIGKSTRGRKCRRKK-OH; disulfide 2-18) | inactive | – | – | 16 (≈ 41.4 µg/mL) | Active | Active | Active | 50 | 15 | Active | Active | Active | Active | Active | Active | Non-toxic | Active |
| CC[C@H](C)[C@@H]1NC(=O)[C@H](CCC(N)=O)NC(=O)[C@H](CCCCN)NC(=O)[C@H](Cc2ccc(O)cc2)NC(=O)[C@H](CCCNC(=N)N)NC(=O)[C@H](CCCNC(=N)N)NC(=O)[C@@H]2CCCN2C(=O)[C@@H](NC(=O)[C@@H](N)Cc2ccccc2)CSSC[C@@H](C(=O)N[C@@H](CCCCN)C(=O)O)NC(=O)[C@H](CCCCN)NC(=O)[C@H]([C@@H](C)O)NC(=O)CNC(=O)[C@@H]2CCCN2C(=O)[C@H](CC(C)C)NC(=O)CNC(=O)[C@H]([C@@H](C)O)NC(=O)CNC1=O (H-FCPRRYKQIGTGLPGTKCK-OH; disulfide 2-18) | inactive | Active | inactive | 18 (≈ 38.7 µg/mL) | Active | Active | Active | 50 | 15 | Active | Active | Active | Active | Active | Active | Non-toxic | – |
